# In ChEMBL document CHEMBL3045828, “An efficient method for the purification and characterization of nematicidal azadirachtins A, B, and H, using MPLC and ESIMS” (J Agric Food Chem, 2003):
# Columns and labels:
# Athelia rolfsii [1] = test: Fungicidal activity against Athelia rolfsii assessed as mycelial growth inhibition; assay type: functional; conditions: Agroathelia rolfsii; read-out: ED50 (the source's name)
# Summary of the method: (§1)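 Poisoned food technique on potato-dextrose-agar. Fungi kept on PDA slants at 25 °C and subcultured before testing. A stock in acetone (65 mg/4 mL) was diluted into PDA to about 500, 250, 100, 25 and 5 mg/L; acetone was the control. A 5-mm fungal disk was placed centrally, 2 dishes per treatment, 26 (±2) °C until control growth was nearly complete (2-3 days). Colony diameter was measured in three directions, and % and corrected inhibition were calculated.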
# Athelia rolfsii [2] = test: Fungicidal activity against Athelia rolfsii assessed as mycelial growth inhibition applied as 60% powdery concentrate; assay type: functional; conditions: Agroathelia rolfsii; read-out: ED50 (the source's name); summary of the method: as §1
# Athelia rolfsii [3] = test: Fungicidal activity against Athelia rolfsii assessed as mycelial growth inhibition applied as 20% powdery concentrate; assay type: functional; conditions: Agroathelia rolfsii; read-out: ED50 (the source's name); summary of the method: as §1
# Rhizoctonia solani [4] = test: Fungicidal activity against Rhizoctonia solani assessed as mycelial growth inhibition applied as 90% powdery concentrate; assay type: functional; conditions: read-out: ED50 (the source's name); summary of the method: as §1
# Rhizoctonia solani [5] = test: Fungicidal activity against Rhizoctonia solani assessed as mycelial growth inhibition applied as 60% powdery concentrate; assay type: functional; conditions: read-out: ED50 (the source's name); summary of the method: as §1
# Rhizoctonia solani [6] = test: Fungicidal activity against Rhizoctonia solani assessed as mycelial growth inhibition applied as 20% powdery concentrate; assay type: functional; conditions: read-out: ED50 (the source's name); summary of the method: as §1
# Rotylenchulus reniformis [7] = test: Nematicidal activity against fourth-stage juvenile of Rotylenchulus reniformis (reniform nematode) assessed as juvenile immobility applied as 90% powdery concentrate after 72 hr by stereoscopic binocular microscopic analysis; assay type: functional, organism-based
# Summary of the method: (§2)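 Juveniles came from a single-egg-mass culture maintained on cowpea in sterilized soil-sand. Exposed in Petri dishes, 3 per treatment, with water plus ethanol as control. Immobility scored by stereomicroscope at 72 h. Revival test: 48 h in distilled water, and revived juveniles were subtracted. Mortality was Abbott-corrected, with LC50 in ppm.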
# Rotylenchulus reniformis [8] = test: Nematicidal activity against fourth-stage juvenile of Rotylenchulus reniformis (reniform nematode) assessed as juvenile immobility applied as 60% powdery concentrate after 72 hr by stereoscopic binocular microscopic analysis; assay type: functional, organism-based; summary of the method: as §2
# Caenorhabditis elegans [9] = test: Nematicidal activity against Caenorhabditis elegans assessed as mortality applied as 20% powdery concentrate after 24 hr; assay type: functional
# Summary of the method: (§3)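 C. elegans grown on NG agar carrying E. coli. 15-20 worms in 48 µL saline per well, 3 wells per treatment, plus 2 µL 50% DMSO with or without test material (200 ppm). Plates covered and kept in a humid chamber. Dead nematodes counted microscopically at 2, 4, 6 and 24 h.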
# Caenorhabditis elegans [10] = test: Nematicidal activity against Caenorhabditis elegans assessed as mortality at 200 ppm after 24 hr; assay type: functional; summary of the method: as §3
# Rotylenchulus reniformis [11] = test: Nematicidal activity against fourth-stage juvenile of Rotylenchulus reniformis (reniform nematode) assessed as juvenile immobility applied as 20% powdery concentrate after 72 hr by stereoscopic binocular microscopic analysis; assay type: functional, organism-based; summary of the method: as §2
# Rhizoctonia solani [12] = test: Fungicidal activity against Rhizoctonia solani assessed as mycelial growth inhibition; assay type: functional; conditions: read-out: ED50 (the source's name); summary of the method: as §1
# Rotylenchulus reniformis [13] = test: Nematicidal activity against fourth-stage juvenile of Rotylenchulus reniformis (reniform nematode) assessed as juvenile immobility after 72 hr by stereoscopic binocular microscopic analysis; assay type: functional, organism-based; summary of the method: as §2
Compound,EC50 (Athelia rolfsii [1]),EC50 (Athelia rolfsii [2]),EC50 (Athelia rolfsii [3]),EC50 (Rhizoctonia solani [4]),EC50 (Rhizoctonia solani [5]),EC50 (Rhizoctonia solani [6]),EC50 (Rotylenchulus reniformis [7]),EC50 (Rotylenchulus reniformis [8]),mortality (Caenorhabditis elegans [9]),mortality at 200 ppm (Caenorhabditis elegans [10]),EC50 (Rotylenchulus reniformis [11]),EC50 (Rhizoctonia solani [12]),EC50 (Rotylenchulus reniformis [13])
C/C=C(\C)C(=O)O[C@H]1C[C@@H](OC(C)=O)[C@@]2(C(=O)OC)CO[C@H]3[C@@H](O)[C@@](C)([C@]45O[C@@]4(C)[C@@H]4C[C@H]5O[C@@H]5OC=C[C@@]54O)[C@H]4[C@]1(CO[C@]4(O)C(=O)OC)[C@@H]32 [AZADIRACHTIN A],93.6 µg/mL,122 µg/mL,140 µg/mL,105 µg/mL,132 µg/mL,165 µg/mL,119.1 ppm,151.9 ppm,50%,56%,193.9 ppm,–,–
C/C=C(\C)C(=O)O[C@@H]1C[C@H](O)[C@]23CO[C@H](C(=O)OC)[C@H]2[C@](C)([C@]24O[C@@]2(C)[C@H]2C[C@@H]4O[C@@H]4OC=C[C@@]42O)[C@H](O)[C@@H]2OC[C@@]1(C(=O)OC)[C@H]23 [AZADIRACHTIN B],76.2 µg/mL,–,–,–,–,–,–,–,–,64%,–,85.9 µg/mL,96.6 ppm
C/C=C(\C)C(=O)O[C@H]1C[C@@H](OC(C)=O)[C@@]2(C(=O)OC)CO[C@H]3[C@@H](O)[C@@](C)([C@]45O[C@@]4(C)[C@H]4C[C@@H]5O[C@@H]5OC=C[C@@]54O)[C@@H]4[C@H](O)OC[C@@]14[C@@H]32 [AZADIRACHTIN H],43.9 µg/mL,–,–,–,–,–,–,–,–,65%,–,63.7 µg/mL,141.2 ppm
